Measured values: ChEMBL document CHEMBL1121898, “Potential antiestrogens. Synthesis and evaluation of mammary tumor inhibiting activity of 1,2-dialkyl-1,2-bis(3'-hydroxyphenyl)ethanes” (1981)

Legend:
[1] = target: T1, Estrogen receptor (Mus musculus) (UniProt O08537+P19785); assay: Inhibitory activity in mouse uterine weight test at 50 ug; type: functional
Method in brief: (§1)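 Antiuterotrophic (Dorfman) assay in immature 20-day-old female NMRI mice, groups of 10. Uterine growth was stimulated with estrone (0.1 μg) and the test compound was given alongside it, sc daily for 3 days in 0.1 mL olive oil. Uteri were taken 24 h after the last dose. Uterine weight is reported as means ± SD and inhibition as % of the estrone-stimulated response.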

MCF7 = assay: Inhibition of estrogen receptor positive MCF-7 cell proliferation as cell number after 10 days at 10e-7 M and 10e-7 M 17-beta-estradiol; type: functional, Homo sapiens
Method in brief: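 MCF-7 cells were grown in McCoy's 5a medium with fetal bovine serum stripped by DCC (0.5 h, 45 °C). Compounds were dissolved in ethanol (final ≤0.5%) and diluted in complete medium. Cells were seeded at 5×10^4 cells/plate. On day 10, three replicate plates per group were counted by Coulter counter, three counts per plate. Percent T/C = test/control. In a retest, compounds were given at 10^-7 M with 17β-estradiol at 10^-7 or 10^-8 M.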

Rattus norvegicus [2] = organism: Rattus norvegicus; assay: Percent change in DMBA-induced hormone-dependent mammary carcinoma tumor area at 2.25 mg after 28 days; type: functional
Method in brief: (§2)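 DMBA-induced, hormone-dependent mammary adenocarcinoma in SD rats. Rats bearing at least one tumor >140 mm² were placed in groups of ten. Compound was given sc as a single dose (mg/kg) daily Monday–Thursday and a double dose on Friday. Tumors were counted at the start and as new tumors; responses were scored as complete remission (not palpable), partial remission (≥50% reduction), no change or progression. Tumor area and body weight were recorded as % change.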

[3] = target: T1, Estrogen receptor (Mus musculus); assay: Antiestrogenic activity in uterotrophic test in mice at 500 ug; type: functional
Method in brief: (§3)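 Immature female NMRI mice, 20 days old (14.5 ± 1.2 g), randomly grouped 10 per group. Each received a daily sc injection for 3 days of 0.1 mL olive oil solution containing test compound, together with estrone to stimulate uterine growth. Uteri were removed 24 h after the last injection and weighed. Results are reported as % inhibition of the estrone-stimulated uterine weight gain, mean ± SD.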

Rattus norvegicus [4] = organism: Rattus norvegicus; assay: Complete remission of DMBA-induced hormone-dependent mammary carcinoma tumors in ovariectomised rats; type: functional
Method in brief: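 Female SD rats bearing DMBA-induced, hormone-dependent mammary adenocarcinoma, with at least one tumor >140 mm², were grouped in tens. Dosing was sc per kg body weight: a single dose daily Monday–Thursday and a double dose Friday. Ovariectomy served as the comparison arm. Complete remission was defined as a tumor no longer palpable. Body weight and tumor area changes were also recorded.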

Rattus norvegicus [5] = organism: Rattus norvegicus; assay: Partial remission of DMBA-induced hormone-dependent mammary carcinoma tumors in rats at 4.5 mg; type: functional; method in brief: as §2
Rattus norvegicus [6] = organism: Rattus norvegicus; assay: Partial remission of DMBA-induced hormone-dependent mammary carcinoma tumors in ovariectomised rats; type: functional
Method in brief: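 DMBA-induced, hormone-dependent mammary adenocarcinoma in SD rats, with ovariectomy as the treatment. Rats bearing at least one tumor >140 mm² were placed in groups of ten. Tumors were counted at the start and as new tumors. Responses were scored as complete remission, partial remission (≥50% size reduction), no change or progression, with % change in tumor area and body weight.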

Rattus norvegicus [7] = organism: Rattus norvegicus; assay: Percent change in body weight DMBA-induced hormone-dependent mammary carcinoma tumors in rats at 2.25 mg for 7 days; type: functional
[8] = target: T1, Estrogen receptor (Mus musculus); assay: Inhibitory activity in mouse uterine weight test at 25 ug (experiment 2); type: functional; method in brief: as §1
[9] = target: T1, Estrogen receptor (Mus musculus); assay: Antiestrogenic activity in uterotrophic test in mice at 0 ug (experiment 1); type: functional; method in brief: as §3

T1 sequence (O08537 whole entry, looked up): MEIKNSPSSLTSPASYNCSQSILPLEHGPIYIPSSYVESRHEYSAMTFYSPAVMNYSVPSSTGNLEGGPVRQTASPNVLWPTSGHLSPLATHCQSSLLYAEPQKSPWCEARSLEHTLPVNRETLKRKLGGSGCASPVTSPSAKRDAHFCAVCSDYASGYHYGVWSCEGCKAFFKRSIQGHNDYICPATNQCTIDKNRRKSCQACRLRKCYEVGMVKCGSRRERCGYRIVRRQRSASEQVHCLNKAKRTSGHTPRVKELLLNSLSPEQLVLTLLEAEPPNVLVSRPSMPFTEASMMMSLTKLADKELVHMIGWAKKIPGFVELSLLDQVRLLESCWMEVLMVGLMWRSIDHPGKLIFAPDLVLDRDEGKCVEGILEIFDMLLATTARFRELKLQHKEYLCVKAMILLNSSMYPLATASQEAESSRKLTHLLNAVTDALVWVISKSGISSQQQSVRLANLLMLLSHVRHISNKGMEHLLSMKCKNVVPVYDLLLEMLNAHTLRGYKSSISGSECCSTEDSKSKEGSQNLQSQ
T1 sequence (P19785 whole entry, looked up): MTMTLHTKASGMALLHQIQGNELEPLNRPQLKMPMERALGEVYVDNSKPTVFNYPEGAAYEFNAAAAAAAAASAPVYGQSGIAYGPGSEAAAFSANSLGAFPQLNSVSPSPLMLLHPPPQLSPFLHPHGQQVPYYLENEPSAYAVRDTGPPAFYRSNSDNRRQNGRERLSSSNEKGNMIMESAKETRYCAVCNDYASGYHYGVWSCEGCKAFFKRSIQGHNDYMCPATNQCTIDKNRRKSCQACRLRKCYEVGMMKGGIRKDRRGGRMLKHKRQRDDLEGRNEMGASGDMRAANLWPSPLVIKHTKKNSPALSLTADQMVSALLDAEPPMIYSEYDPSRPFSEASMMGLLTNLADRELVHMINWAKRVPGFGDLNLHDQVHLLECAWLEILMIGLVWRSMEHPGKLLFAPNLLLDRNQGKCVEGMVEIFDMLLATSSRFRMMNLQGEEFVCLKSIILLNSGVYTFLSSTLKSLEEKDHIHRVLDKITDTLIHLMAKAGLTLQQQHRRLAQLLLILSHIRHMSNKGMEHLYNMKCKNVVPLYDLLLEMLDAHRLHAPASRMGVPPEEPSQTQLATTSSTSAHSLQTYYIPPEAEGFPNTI

Row | inhibition [1] [%] | Effect [3] | inhibition [8] [%] | Effect [9] | Compound | Cell number (MCF7) | Change (Rattus norvegicus [2]) [%] | Tumors (Rattus norvegicus [4]) [%] | Tumors (Rattus norvegicus [5]) [%] | Tumors (Rattus norvegicus [6]) [%] | Change (Rattus norvegicus [7]) [%]
1 | 43 | 23.9 |  |  | CCCC(c1cccc(O)c1)C(CCC)c1cccc(O)c1 (stereo not given) | 5600 | 271 | 90 | 14 | 10 | 0.4
2 |  |  | 48 | 12.5 | CCC(c1cccc(O)c1)C(CC)c1cccc(O)c1 (stereo in doubt; 20) |  |  |  |  |  | 
